This is an account of results in ChEMBL document CHEMBL5036380, “New Highly Potent NLRP3 Inhibitors: Furanochalcone Velutone F Analogues” (ACS Med Chem Lett, 2022).

Data set [1] has as its system THP-1. Briefly: Antiinflammatory activity in human THP-1 cells assessed as inhibition of LPS-induced IL-1beta secretion in LPS stimulation for 3 hrs followed by pretreatment at 2uM for 40 min before induced with nigericin for 40 min measured by ELISA. In kind it is functional. The following applies: for inhibition at 2 µM: THP-1, 1.333 h, time 80 min; for inhibition: time 80.0 min. The method in brief:
(§1)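 THP-1 cells (2 × 10^5 cells/mL) differentiated with PMA (100 ng/mL) for 24 h. Next day, primed with LPS (1 μg/mL) for 3 h, then compound for 40 min, then nigericin (10 μM) for 40 min. IL-1β in supernatant measured by ELISA; % inhibition as mean ± SD of three independent experiments. The single-concentration screen used 2 μM.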
Background: An ELISA detects its analyte on a solid surface through an enzyme-linked reagent.

For data set [2], the system named is THP-1. The data set can be described thus: Antiinflammatory activity in human THP-1 cells assessed as inhibition of LPS-induced IL-1beta secretion in LPS stimulation for 3 hrs followed by pretreatment for 40 min before induced with nigericin for 40 min measured by ELISA. In kind it is functional. The following applies: time 80 min; 1.333 h. The method in brief:
as §1

Data set [3] concerns THP-1. The data set can be described thus: Cytotoxicity against human THP-1 cells assessed as reduction in cell viability at 0.05 to 6.4 uM measured after 90 mins by CCK8 assay. In kind it is cell-based. The following applies: thp-1, 1.5 h, dose 0.05-6.4 µM. The method in brief:
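THP-1 cells preincubated with compound (0.05–6.4 μM) for 1.5 h; viability read by CCK8 assay.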
Background: Tetrazolium assays rely on reduction of a dye to a coloured formazan, in cell work by metabolically active cells.

The next data set concerns Spleen. The data set can be described thus: Downregulation of IL-1beta level in spleen of LPS treated C57BL/6J mouse at 10 mg/kg, iv measured after 6 hrs by ELISA.

Calls of active or inactive are those of the source. The calls are words filed in the database; no cut-off is given here.

With `COc1c(/C=C/C(=O)c2ccc(C(F)(F)F)cc2)cc(OC)c2occc12`, the inhibition at 2 µM in the data set on THP-1 [1] is 50%. On to `COc1c(/C=C/C(=O)c2ccco2)cc(OC)c2occc12`, for which, in the data set with THP-1 [1], the inhibition at 2 µM was 32.8%.

Turning to `COc1c(/C=C/C(=O)c2ccc(C#N)cc2)cc(OC)c2occc12`, the inhibition at 2 µM in the data set with THP-1 [1] amounted to 27.6%. On the same count and under the same terms, the figure for `COc1c(/C=C/C(=O)c2cccc(C(F)(F)F)c2)cc(OC)c2occc12` is 64.7%; for `COc1c(/C=C/C(=O)c2cccc(Br)n2)cc(OC)c2occc12` it is 67.7%. Still for that read-out and setting: the figure for `COc1c(/C=C/C(=O)Nc2ccccc2)cc(OC)c2occc12` is 7.4%. The same measure, in the same setting: the value for `C=CC(=O)N(Cc1cc(OC)c2occc2c1OC)c1ccc(F)cc1` was 15%; that for `COc1c(/C=C/C(=O)c2cccc(C)c2)cc(OC)c2occc12` was 75%.

Regarding `COc1c(CCC(=O)c2cccc(Br)n2)cc(OC)c2occc12`, the inhibition at 2 µM with THP-1 [1] is 10.7%. As to `COc1c(/C=C/C(=O)c2ccc(F)cc2)cc(OC)c2occc12`, the Activity with THP-1 [2] was 0.656 µM; in the data set on THP-1 [3] it was “Non-Toxic”. In addition, the inhibition at 2 µM in the data set with THP-1 [1] came out at 88.2%. On to `COc1c(/C=C/C(=O)c2ccccc2)cc(OC)c2occc12`, for which, in the data set with Spleen, the outcome was Active. Further, the inhibition at 2 µM in the data set with THP-1 [1] was 50.8%. As for `COc1c(/C=C/C(=O)c2ccc[nH]2)cc(OC)c2occc12`, the inhibition at 2 µM in the data set on THP-1 [1] is 10.3%. As to `COc1ccc(OC)c(/C=C/C(=O)c2ccc(F)cc2)c1`, the inhibition at 2 µM in the data set with THP-1 [1] turned out to be 91.1%. For `COc1c(/C=C/C(=O)c2ccccc2N)cc(OC)c2occc12`, the inhibition at 2 µM with THP-1 [1] was determined as 19.8%. In the case of `COc1c(/C=C/C(=O)c2cccc(C(F)(F)F)n2)cc(OC)c2occc12`, the inhibition at 2 µM in the data set on THP-1 [1] came out at 32.4%. Still for that read-out and setting: the figure for `COc1c(/C=C/C(=O)c2cccc(O)c2)cc(OC)c2occc12` is 60.5%; for `COc1c(/C=C/C(=O)O)cc(OC)c2occc12` it is 5.2%. For `COc1c(/C=C/C(=O)Nc2cccc(C(F)(F)F)c2)cc(OC)c2occc12`, the inhibition result in the data set with THP-1 [1] is “inactive”. With `COc1c(/C=C/C(=O)c2ccc(Cl)cn2)cc(OC)c2occc12`, the inhibition at 2 µM with THP-1 [1] is 20.3%.

For the compound `COc1c(C(=O)/C=C/c2ccccc2)cc(OC)c2occc12`, the inhibition at 2 µM in the data set with THP-1 [1] worked out at 15.5%. As for `C=CC(=O)N(Cc1cc(OC)c2occc2c1OC)c1ccccc1`, the inhibition at 2 µM with THP-1 [1] amounted to 31.8%. Take `COc1c(CCC(=O)c2cccc(C(F)(F)F)c2)cc(OC)c2occc12`: the inhibition result with THP-1 [1] was “inactive”. Take `COc1cc(-c2ccccc2S(C)(=O)=O)c(OC)cc1/C=C/C(=O)c1ccc(F)cc1`: the Activity with THP-1 [2] was 0.325 µM; in the data set on THP-1 [3] it was “Non-Toxic”. Moreover, in the data set with THP-1 [1], the inhibition at 2 µM was 102%. Regarding `COc1cc(/C=C/C(=O)c2ccc(F)cc2)c(OC)cc1C=C(C)C`, the inhibition entry in the data set with THP-1 [1] is “inactive”.

With `COc1cc(-c2ccoc2)c(OC)cc1/C=C/C(=O)c1ccc(F)cc1`, the inhibition at 2 µM with THP-1 [1] was 38.5%. Consider `COc1c(/C=C/C(=O)c2ccc(N)cc2)cc(OC)c2occc12`, for which the inhibition result in the data set on THP-1 [1] is “inactive”.

As for `COc1c(/C=C/C(=O)c2cccc(-c3cccs3)n2)cc(OC)c2occc12`, the inhibition at 2 µM with THP-1 [1] was determined as 15.9%. Still for that read-out and setting: the figure for `COc1c(/C=C/C(=O)c2cccc(F)c2)cc(OC)c2occc12` is 51.4%; for `COc1c(/C=C/C(=O)c2ccc3ccccc3n2)cc(OC)c2occc12` it is 32.1%. With `COc1c(/C=C/C(=O)Nc2cccc(Br)n2)cc(OC)c2occc12`, the inhibition result in the data set with THP-1 [1] was “inactive”. As to `COc1c(CCC(=O)c2ccccc2)cc(OC)c2occc12`, the inhibition result in the data set on THP-1 [1] is “inactive”. For `COc1cc(C(=O)/C=C/c2cc(OC)c3occc3c2OC)cc(OC)c1OC`, the inhibition at 2 µM with THP-1 [1] was 42%. The same measure, in the same setting: the value for `COc1c(/C=C/C(=O)c2ccccn2)cc(OC)c2occc12` was 56.9%; that for `COc1c(/C=C/C(=O)C2CC2)cc(OC)c2occc12` was 8.7%. Same read-out and setting: the value for `COc1c(/C=C/C(=O)c2cccc(-c3ccccc3)n2)cc(OC)c2occc12` was 15.9%. For the compound `C=CC(=O)N(Cc1cc(OC)c2occc2c1OC)c1cccc(C(F)(F)F)c1`, in the data set with THP-1 [1], the inhibition result is “inactive”. In the case of `COc1c(/C=C/C(=O)c2ccccc2F)cc(OC)c2occc12`, the inhibition at 2 µM in the data set with THP-1 [1] stood at 50.4%. In the case of `COc1cncc(-c2cc(OC)c(/C=C/C(=O)c3ccc(F)cc3)cc2OC)c1`, the inhibition result in the data set on THP-1 [1] was “inactive”. Turning to `COc1cc(-c2ccccc2C)c(OC)cc1/C=C/C(=O)c1ccc(F)cc1`, the inhibition entry with THP-1 [1] is “inactive”.

On to `C=CC(=O)N(Cc1cc(OC)c2occc2c1OC)c1cccc(Br)n1`, for which the inhibition result in the data set on THP-1 [1] is “inactive”. For the compound `COc1cc(-c2cc(F)cc(F)c2)c(OC)cc1/C=C/C(=O)c1ccc(F)cc1`, the inhibition entry with THP-1 [1] was “inactive”. `COc1cc(/C=C/C(=O)c2ccc(F)cc2)c(OC)cc1C`: the inhibition at 2 µM with THP-1 [1] is 80.6%. Regarding `COc1cc(NS(=O)(=O)C2CC2)c(OC)cc1/C=C/C(=O)c1ccc(F)cc1`, the inhibition at 2 µM in the data set on THP-1 [1] stood at 24.8%. On to `COc1cc(-c2ccsc2)c(OC)cc1/C=C/C(=O)c1ccc(F)cc1`, for which the inhibition result with THP-1 [1] is “inactive”. `COc1cc(NS(C)(=O)=O)c(OC)cc1/C=C/C(=O)c1ccc(F)cc1`: the inhibition result in the data set on THP-1 [1] is “inactive”. As to `COc1c(CCC(=O)c2ccc(F)cc2)cc(OC)c2occc12`, the inhibition result in the data set on THP-1 [1] is “inactive”. As to `COc1c(/C=C/C(=O)c2ccc(Br)cc2)cc(OC)c2occc12`, the inhibition at 2 µM in the data set with THP-1 [1] came to 50.1%.

In the case of `COc1cc(-c2ccccc2NS(C)(=O)=O)c(OC)cc1/C=C/C(=O)c1ccc(F)cc1`, the Activity is 0.407 µM in the data set on THP-1 [2] and “Non-Toxic” in the data set on THP-1 [3]. The inhibition at 2 µM in the data set with THP-1 [1] is 101%. Turning to `COc1c(/C=C/C(=O)Nc2ccc(F)cc2)cc(OC)c2occc12`, in the data set with THP-1 [1], the inhibition result is “inactive”. As to `COc1cc(-c2cccc(Cl)c2)c(OC)cc1/C=C/C(=O)c1ccc(F)cc1`, the inhibition entry in the data set with THP-1 [1] was “inactive”. The same measure, in the same setting: the entry for `COc1cc(-c2cn[nH]c2)c(OC)cc1/C=C/C(=O)c1ccc(F)cc1` is “inactive”. Take `COc1c(/C=C/C(=O)c2cccc(N)c2)cc(OC)c2occc12`: in the data set on THP-1 [1], the inhibition at 2 µM is 58.8%. Same read-out and setting: the value for `CC(C)(O)c1coc(S(=O)(=O)NC(=O)Nc2c3c(cc4c2CCC4)CCC3)c1` was 106%.

Broadly, the inhibition is the drop in the measured response relative to a control, in per cent.
